ChEMBL document CHEMBL1125677, “New derivatives of kanamycin B obtained by combined modifications in positions 1 and 6". Synthesis, microbiological properties, and in vitro and computer-aided toxicological evaluation” (J Med Chem, 1991)
Values after ≈ are worked out from the molar mass of the structure shown.

Legend:
Serratia marcescens [1] = experiment: Minimum inhibitory concentration was measured against Serratia marcescens ATCC 8100; assay type: functional
Procedure, shortened: (§1)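 Agar dilution and microtiter broth dilution, with incubation in Mueller-Hinton medium; MIC expressed in mg/L.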

Bacillus subtilis = experiment: Minimum inhibitory concentration was measured against Bacillus subtilis ATCC 6633.; assay type: functional; procedure, shortened: as §1
Klebsiella pneumoniae [2] = experiment: Minimum inhibitory concentration was measured against Klebsiella pneumoniae ATCC 13883; assay type: functional; procedure, shortened: as §1
Pseudomonas aeruginosa = experiment: Minimum inhibitory concentration was measured against Pseudomonas aeruginosa ATCC 27853; assay type: functional; procedure, shortened: as §1
Staphylococcus aureus [3] = experiment: Minimum inhibitory concentration was measured against Staphylococcus aureus ATCC 25923; assay type: functional; procedure, shortened: as §1
Serratia marcescens [4] = experiment: Minimum inhibitory concentration was measured against Serratia marcescens S20.; assay type: functional; procedure, shortened: as §1
Salmonella typhimurium [5] = experiment: (§2) Minimum inhibitory concentration was measured against Salmonella Typhimurium ATCC 14028; assay type: functional, salmonella typhimurium a; conditions: Salmonella enterica; procedure, shortened: as §1
Enterobacter cloacae = experiment: Minimum inhibitory concentration was measured against Enterobacter cloacae ATCC 23355; assay type: functional; procedure, shortened: as §1
Serratia marcescens [6] = experiment: Minimum inhibitory concentration was measured against Serratia marcescens S69.; assay type: functional; procedure, shortened: as §1
Escherichia coli [7] = experiment: Minimum inhibitory concentration was measured against Escherichia coli ATCC 25992.; assay type: functional; procedure, shortened: as §1
[8] = test system: Staphylococcus epidermidis; experiment: Minimum inhibitory concentration was measured against Staphylococcus epidermidis ATCC 12228.; assay type: functional; procedure, shortened: as §1
Klebsiella pneumoniae [9] = experiment: Minimum inhibitory concentration was measured against Klebsiella pneumoniae 00GT3020 producing AAD-(2'')-modifying enzyme; assay type: functional
Procedure, shortened: (§3)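 MICs were determined by agar dilution and by microtiter (broth) dilution in Mueller-Hinton medium against strains producing defined aminoglycoside-modifying enzymes. Values are reported in mg/L.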

Escherichia coli [10] = experiment: Minimum inhibitory concentration was measured against Escherichia coli 71120101 producing AAD-(4')) modifying enzyme; assay type: functional; procedure, shortened: as §3
Escherichia coli [11] = experiment: Minimum inhibitory concentration was measured against Escherichia coli 76070703 producing AAC-(3)-I modifying enzyme; assay type: functional; procedure, shortened: as §3
Escherichia coli [12] = experiment: Minimum inhibitory concentration was measured against Escherichia coli 73110901 producing AAC-(6')-I) modifying enzyme; assay type: functional; procedure, shortened: as §1
Escherichia coli [13] = experiment: Minimum inhibitory concentration was measured against Escherichia coli 001574-1 producing APH-(3'') modifying enzyme; assay type: functional; procedure, shortened: as §3
Providencia stuartii [14] = experiment: Minimum inhibitory concentration was measured against Providencia stuartii 75082808 producing AAC-(2'') modifying enzyme; assay type: functional; procedure, shortened: as §1
Providencia stuartii [15] = experiment: Minimum inhibitory concentration was measured against Providencia stuartii 00000164 producing AAC-(2'') modifying enzyme; assay type: functional; procedure, shortened: as §1
Escherichia coli [16] = experiment: Minimum inhibitory concentration was measured against Escherichia coli 72091801 producing AAC-(3)-I modifying enzyme; assay type: functional; procedure, shortened: as §3
Escherichia coli [17] = experiment: Minimum inhibitory concentration was measured against Escherichia coli OLA 290R5 producing AAD-(2'')-modifying enzyme; assay type: functional; procedure, shortened: as §3
Serratia marcescens [18] = experiment: microbe, parasite or virus in culture
Escherichia coli [19] = experiment: Minimum inhibitory concentration was measured against Escherichia coli 00000589 producing APH-(3'') modifying enzyme; assay type: functional; procedure, shortened: as §3
Serratia marcescens [20] = experiment: Minimum inhibitory concentration was measured against Serratia marcescens 75012711 producing AAD-(2'')+AAC(6'') modifying enzyme; assay type: functional; procedure, shortened: as §1
Providencia stuartii [21] = experiment: Minimum inhibitory concentration was measured against Providencia stuartii 72052305 producing AAC-(2'') modifying enzyme; assay type: functional; procedure, shortened: as §1
Salmonella typhimurium [22] = experiment: as §2; assay type: functional; procedure, shortened: as §1
Klebsiella pneumoniae [23] = experiment: (§4) Minimum inhibitory concentration was measured against Klebsiella pneumoniae 7608271 producing AAC-(3)-II modifying enzyme; assay type: functional; procedure, shortened: as §1
Klebsiella pneumoniae [24] = experiment: Minimum inhibitory concentration was measured against Klebsiella pneumoniae 760070702 producing AAC-(3)-I modifying enzyme; assay type: functional; procedure, shortened: as §1
Staphylococcus aureus [25] = experiment: Minimum inhibitory concentration was measured against Staphylococcus aureus 76080401 producing AAD-(4')) modifying enzyme; assay type: functional; procedure, shortened: as §1
Klebsiella pneumoniae [26] = experiment: as §4; assay type: functional; procedure, shortened: as §1; remark: listed apart in the source
Escherichia coli [27] = experiment: Minimum inhibitory concentration was measured against Escherichia coli 0000JR66 producing AAD-(2'')-modifying enzyme; assay type: functional; procedure, shortened: as §1
Klebsiella pneumoniae [28] = experiment: Minimum inhibitory concentration was measured against Klebsiella pneumoniae 75012101 producing AAD-(2'')-modifying enzyme; assay type: functional; procedure, shortened: as §1
[29] = in the assay text read “AAC-(2')” for “AAC-(2'')”

| Compound | MIC (Serratia marcescens [1]) [µg/mL] | MIC (Bacillus subtilis) [µg/mL] | MIC (Klebsiella pneumoniae [2]) [µg/mL] | MIC (Pseudomonas aeruginosa) [µg/mL] | MIC (Staphylococcus aureus [3]) [µg/mL] | MIC (Serratia marcescens [4]) [µg/mL] | MIC (Enterobacter cloacae) [µg/mL] | MIC (Serratia marcescens [6]) [µg/mL] | MIC (Escherichia coli [7]) [µg/mL] | MIC [8] [µg/mL] | MIC (Klebsiella pneumoniae [9]) [µg/mL] | MIC (Escherichia coli [10]) [µg/mL] | MIC (Escherichia coli [11]) [µg/mL] | MIC (Escherichia coli [12]) [µg/mL] | MIC (Escherichia coli [13]) [µg/mL] | MIC (Providencia stuartii [15]) [µg/mL] | MIC (Escherichia coli [16]) [µg/mL] | MIC (Escherichia coli [17]) [µg/mL] | MIC (Escherichia coli [19]) [µg/mL] | MIC (Serratia marcescens [20]) [µg/mL] | other results |
| --- | --- | --- | --- | --- | --- | --- | --- | --- | --- | --- | --- | --- | --- | --- | --- | --- | --- | --- | --- | --- | --- |
| CC(=O)NCC1OC(OC2C(O)C(OC3OC(CN)C(O)C(O)C3N)C(N)CC2(N)CO)C(O)C(N)C1O (stereo unspecified) | 16 (≈ 28.8 µM) | 8 (≈ 14.4 µM) | 2 (≈ 3.61 µM) | > 128 | 1 (≈ 1.8 µM) | > 64 | 0.25 (≈ 0.451 µM) | > 64 | 4 (≈ 7.21 µM) | 1 (≈ 1.8 µM) | – | – | – | – | – | – | – | – | – | – | MIC (Salmonella typhimurium [5]): 8 µg/mL (≈ 14.4 µM) |
| NCC[C@H](O)C(=O)N[C@@H]1C[C@H](N)[C@@H](O[C@H]2O[C@H](CN)[C@@H](O)[C@H](O)[C@H]2O)[C@H](O)[C@H]1O[C@H]1O[C@H](CO)[C@@H](O)[C@H](N)[C@H]1O [AMIKACIN] | – | – | – | – | 1 (≈ 1.71 µM) | 8 (≈ 13.7 µM) | 1 (≈ 1.71 µM) | 2 (≈ 3.42 µM) | 4 (≈ 6.83 µM) | – | 2 (≈ 3.42 µM) | 4 (≈ 6.83 µM) | 4 (≈ 6.83 µM) | 256 (≈ 437 µM) | 2 (≈ 3.42 µM) | 16 (≈ 27.3 µM) | 8 (≈ 13.7 µM) | 2 (≈ 3.42 µM) | 8 (≈ 13.7 µM) | 2 (≈ 3.42 µM) | MIC (Providencia stuartii [14]; [29]): 16 µg/mL (≈ 27.3 µM); MIC (Serratia marcescens [18]): 1 µg/mL (≈ 1.71 µM); MIC (Providencia stuartii [21]): 1 µg/mL (≈ 1.71 µM) |
| GENTAMICIN | 1 | 1 | 1 | 1 | 1 | 128 | 1 | 128 | 1 | 1 | 32 | 2 | 128 | 4 | 1 | – | 2 | 64 | 2 | 32 | MIC (Salmonella typhimurium [22]; Salmonella enterica subsp. enterica serovar Typhimurium): 1 µg/mL; MIC (Providencia stuartii [14]; pseudomonas stuartii): 64 µg/mL; MIC (Klebsiella pneumoniae [23]): 256 µg/mL |
| [N-]=[N+]=NCC1OC(OC2C(O)C(OC3OC(CN)C(O)C(O)C3N)C(N)CC2(N)CO)C(O)C(N)C1O (stereo unspecified) | 2 (≈ 3.71 µM) | 2 (≈ 3.71 µM) | 0.5 (≈ 0.928 µM) | > 128 | 0.5 (≈ 0.928 µM) | > 64 | 0.25 (≈ 0.464 µM) | > 64 | 1 (≈ 1.86 µM) | 1 (≈ 1.86 µM) | – | – | – | – | – | – | – | – | – | – | MIC (Salmonella typhimurium [5]): 1 µg/mL (≈ 1.86 µM) |
| NC[C@H]1O[C@H](O[C@H]2[C@H](O)[C@@H](O[C@H]3O[C@H](CO)[C@@H](O)[C@H](N)[C@H]3O)[C@H](N)C[C@@H]2N)[C@H](N)[C@@H](O)[C@@H]1O [BEKANAMYCIN] | 1 (≈ 2.07 µM) | 0.5 (≈ 1.03 µM) | 0.25 (≈ 0.517 µM) | > 128 | 0.5 (≈ 1.03 µM) | > 64 | 0.25 (≈ 0.517 µM) | > 64 | 1 (≈ 2.07 µM) | 0.25 (≈ 0.517 µM) | – | – | – | – | – | – | – | – | – | – | MIC (Salmonella typhimurium [22]; Salmonella enterica): 1 µg/mL (≈ 2.07 µM) |
| NCC1OC(OC2C(N)CC(N)(CO)C(OC3OC(CCl)C(O)C(N)C3O)C2O)C(N)C(O)C1O (stereo unspecified) | 2 (≈ 3.76 µM) | 1 (≈ 1.88 µM) | 0.5 (≈ 0.94 µM) | > 128 | 0.5 (≈ 0.94 µM) | > 64 | 0.25 (≈ 0.47 µM) | > 64 | 1 (≈ 1.88 µM) | 0.5 (≈ 0.94 µM) | > 256 | 128 (≈ 241 µM) | – | 128 (≈ 241 µM) | 2 (≈ 3.76 µM) | 256 (≈ 481 µM) | > 256 | 8 (≈ 15 µM) | > 128 | > 256 | MIC (Klebsiella pneumoniae [24]): 1 µg/mL (≈ 1.88 µM); MIC (Staphylococcus aureus [25]): 256 µg/mL (≈ 481 µM); MIC (Salmonella typhimurium [22]; Salmonella enterica): 2 µg/mL (≈ 3.76 µM); MIC (Klebsiella pneumoniae [26]): > 256 µg/mL; MIC (Escherichia coli [27]): > 256 µg/mL; MIC (Serratia marcescens [18]): 8 µg/mL (≈ 15 µM); MIC (Providencia stuartii [21]): 32 µg/mL (≈ 60.2 µM); MIC (Klebsiella pneumoniae [28]): 16 µg/mL (≈ 30.1 µM) |
| CNC1C(O)C(OC2C(O)C(OC3OC([C@@H](C)N)CCC3N)C(N)CC2(N)CO)OCC1(C)O (stereo partly specified) | – | – | – | – | – | – | – | – | – | – | – | – | 2 (≈ 4.05 µM) | 8 (≈ 16.2 µM) | – | – | – | – | – | 2 (≈ 4.05 µM) | MIC (Klebsiella pneumoniae [24]): 1 µg/mL (≈ 2.03 µM); MIC (Staphylococcus aureus [25]): 0.5 µg/mL (≈ 1.01 µM); MIC (Providencia stuartii [14]; [29]): 8 µg/mL (≈ 16.2 µM); MIC (Klebsiella pneumoniae [26]): 1 µg/mL (≈ 2.03 µM); MIC (Escherichia coli [27]): 8 µg/mL (≈ 16.2 µM); MIC (Klebsiella pneumoniae [28]): 2 µg/mL (≈ 4.05 µM) |
| NCC1OC(OC2C(N)CC(N)(CO)C(OC3OC(CO)C(O)C(N)C3O)C2O)C(N)C(O)C1O (stereo unspecified) | 1 (≈ 1.95 µM) | 0.5 (≈ 0.974 µM) | 0.25 (≈ 0.487 µM) | > 128 | 0.25 (≈ 0.487 µM) | > 64 | 0.25 (≈ 0.487 µM) | > 64 | 0.5 (≈ 0.974 µM) | 0.25 (≈ 0.487 µM) | > 128 | > 128 | – | > 128 | 4 (≈ 7.79 µM) | > 128 | > 128 | 8 (≈ 15.6 µM) | > 128 | > 128 | MIC (Klebsiella pneumoniae [24]): 1 µg/mL (≈ 1.95 µM); MIC (Staphylococcus aureus [25]): > 128 µg/mL; MIC (Salmonella typhimurium [22]; Salmonella enterica): 1 µg/mL (≈ 1.95 µM); MIC (Klebsiella pneumoniae [26]): > 128 µg/mL; MIC (Escherichia coli [27]): > 128 µg/mL; MIC (Serratia marcescens [18]): 4 µg/mL (≈ 7.79 µM); MIC (Providencia stuartii [21]): 16 µg/mL (≈ 31.2 µM); MIC (Klebsiella pneumoniae [28]): 4 µg/mL (≈ 7.79 µM) |
